Source: ChEMBL document CHEMBL3526104 (Drug Metab Dispos, 2011)

Experiments:
[1] = Volume of distribution at steady state in human; assay type: ADME, organism-based; design: dosed compound name Casopitant; conditions: in vivo, read-out: Vdss
[2] = Lipophilicity, log P of the compound; assay type: physicochemical; conditions: octanol/water
[3] = target: T1, Cytochrome P450 3A4 (Homo sapiens, UniProt P08684); assay: Drug metabolism assessed as human recombinant CYP3A4-mediated GSK525060 formation at 10 uM after 30 mins by HPLC-MS/MS method; assay type: ADME; conditions: recombinant enzyme, 0.5 h
How it was run: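 Recombinant human CYP3A4 in 50 mM phosphate buffer, pH 7.4, with an NADPH-generating system. […] GSK525060 formation quantified by HPLC-MS/MS.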

[4] = Cmax in healthy human at 150 mg, po administered as single dose; assay type: ADME, organism-based; conditions: in vivo
[5] = Dissociation constant, pKa of the compound; assay type: physicochemical
[6] = AUC (0 to t) in healthy human at 100 mg, po administered as single dose; assay type: ADME, organism-based; design: dosed compound name Casopitant; conditions: plasma
[7] = target: T1, Cytochrome P450 3A4; assay: Fraction of drug metabolized assessed as human CYP3A4-mediated drug metabolism; assay type: ADME; conditions: recombinant enzyme
[8] = system: Homo sapiens; assay: Cmax in healthy human assessed as fold change at 100 mg, po in presence of 400 mg ketoconazole; assay type: ADME, organism-based; design: dosed compound name Casopitant; conditions: in vivo
How it was run: (§1)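 Open-label study, healthy subjects (n=12 enrolled; 13 per treatment in table): single oral 100 mg dose given alone on Day 1, then with oral ketoconazole 400 mg once daily for 7 days, co-dosed on Day 4 of ketoconazole. Plasma parent drug measured by validated HPLC-MS/MS at selected time points; ratios from geometric means of AUC(0-t) and Cmax, 90% CI.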

[9] = Unbound fraction in human gut; assay type: ADME, tissue-based; design: dosed compound name Casopitant
[10] = Tmax in healthy human at 100 mg, po administered as single dose on day 4 and cotreated with ketoconazole at 400 mg, po qd on day 1 to 7; assay type: ADME, organism-based; design: dosed compound name Casopitant; conditions: in vivo
[11] = AUC (0 to t) in healthy human at 100 mg, po administered as single dose on day 4 and cotreated with ketoconazole at 400 mg, po qd on day 1 to 7; assay type: ADME, organism-based; design: dosed compound name Casopitant; conditions: plasma
[12] = Half life in healthy human at 150 mg, po administered as single dose on day 8 and cotreated with rifampin at 600 mg, po qd on day 1 to 9; assay type: ADME, organism-based; design: dosed compound name Casopitant; conditions: in vivo
[13] = Tmax in healthy human at 150 mg, po administered as single dose on day 8 and cotreated with rifampin at 600 mg, po qd on day 1 to 9; assay type: ADME, organism-based; design: dosed compound name Casopitant; conditions: in vivo
[14] = Cmax in healthy human at 100 mg, po administered as single dose on day 4 and cotreated with ketoconazole at 400 mg, po qd on day 1 to 7; assay type: ADME, organism-based; conditions: in vivo
[15] = Tmax in healthy human at 150 mg, po administered as single dose; assay type: ADME, organism-based; design: dosed compound name Casopitant; conditions: in vivo
[16] = system: Homo sapiens; assay: AUC in healthy human assessed as fold change at 150 mg, po in presence of 600 mg rifampin; assay type: ADME, organism-based, Plasma; design: dosed compound name Casopitant; conditions: in vivo
How it was run: (§2)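 Open-label study, 12 healthy subjects: single oral 150 mg dose alone on Day 1, then with oral rifampin 600 mg once daily (study Days 9-17), co-dosed on Day 16. Plasma parent drug measured by validated HPLC-MS/MS at selected time points; fold change from geometric means of AUC(0-t) and Cmax, 90% CI.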

[17] = AUC (0 to t) in healthy human at 150 mg, po administered as single dose; assay type: ADME, organism-based; design: dosed compound name Casopitant; conditions: plasma
[18] = target: CYP3A4 (Homo sapiens, UniProt P08684); assay: Metabolism dependent inactivation of CYP3A4 in human liver microsomes pretreated with compound in presence of midazolam substrate and NADPH by HPLC-MS/MS method relative to untreated control; conditions: probe midazolam
[19] = target: T1, Cytochrome P450 3A4; assay: Drug metabolism in human liver microsomes assessed as CYP3A4-mediated GSK525060 formation at 5 to 20 uM up to 30 mins by HPLC-MS/MS method; assay type: ADME; conditions: 0.5 h
How it was run: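 Pooled human liver microsomes in 50 mM phosphate buffer, pH 7.4, with an NADPH-generating system. […] GSK525060 measured by HPLC-MS/MS.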

[20] = Cmax in healthy human at 150 mg, po administered as single dose on day 8 and cotreated with rifampin at 600 mg, po qd on day 1 to 9; assay type: ADME, organism-based; conditions: in vivo
[21] = AUC (0 to t) in healthy human at 150 mg, po administered as single dose on day 8 and cotreated with rifampin at 600 mg, po qd on day 1 to 9; assay type: ADME, organism-based; design: dosed compound name Casopitant; conditions: plasma
[22] = Tmax in healthy human at 100 mg, po administered as single dose; assay type: ADME, organism-based; design: dosed compound name Casopitant; conditions: in vivo
[23] = system: Liver microsome; assay: Intrinsic clearance in human liver microsomes assessed per mg protein; assay type: ADME
How it was run: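 CLint derived from Km and Vmax of GSK525060 formation in human liver microsomes. […] Metabolite measured by HPLC-MS/MS; Michaelis-Menten fit by non-linear regression.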

[24] = system: Homo sapiens; assay: AUC in healthy human assessed as fold change at 100 mg, po in presence of 400 mg ketoconazole; assay type: ADME, organism-based, Plasma; design: dosed compound name Casopitant; conditions: in vivo; how it was run: as §1
[25] = Unbound fraction in human plasma; assay type: ADME, cell-free
[26] = Half life in healthy human at 150 mg, po administered as single dose; assay type: ADME, organism-based; design: dosed compound name Casopitant; conditions: in vivo
[27] = system: Homo sapiens; assay: Cmax in healthy human assessed as fold change at 150 mg, po in presence of 600 mg rifampin; assay type: ADME, organism-based; design: dosed compound name Casopitant; conditions: in vivo; how it was run: as §2
[28] = Cmax in healthy human at 100 mg, po administered as single dose; assay type: ADME, organism-based; conditions: in vivo
[29] = system: Homo sapiens; assay: AUC (0 to infinity) in healthy human assessed as fold change in presence of casopitant 120 mg, po once daily administered for 3 days; assay type: ADME, organism-based, Plasma; conditions: in vivo, 72 h
[30] = system: Homo sapiens; assay: AUC (0 to infinity) in healthy human assessed as fold change in presence of casopitant 30 mg, po once daily administered for 14 days; assay type: ADME, organism-based, Plasma; conditions: in vivo, 336 h
[31] = system: Homo sapiens; assay: AUC (0 to infinity) in healthy human assessed as fold change in presence of casopitant 30 mg, po once daily administered for 3 days; assay type: ADME, organism-based, Plasma; conditions: in vivo, 72 h
[32] = system: Homo sapiens; assay: AUC (0 to infinity) in healthy human assessed as fold change in presence of casopitant 120 mg, po once daily administered for 14 days; assay type: ADME, organism-based, Plasma; conditions: in vivo, 336 h

T1 sequence (P08684 whole entry): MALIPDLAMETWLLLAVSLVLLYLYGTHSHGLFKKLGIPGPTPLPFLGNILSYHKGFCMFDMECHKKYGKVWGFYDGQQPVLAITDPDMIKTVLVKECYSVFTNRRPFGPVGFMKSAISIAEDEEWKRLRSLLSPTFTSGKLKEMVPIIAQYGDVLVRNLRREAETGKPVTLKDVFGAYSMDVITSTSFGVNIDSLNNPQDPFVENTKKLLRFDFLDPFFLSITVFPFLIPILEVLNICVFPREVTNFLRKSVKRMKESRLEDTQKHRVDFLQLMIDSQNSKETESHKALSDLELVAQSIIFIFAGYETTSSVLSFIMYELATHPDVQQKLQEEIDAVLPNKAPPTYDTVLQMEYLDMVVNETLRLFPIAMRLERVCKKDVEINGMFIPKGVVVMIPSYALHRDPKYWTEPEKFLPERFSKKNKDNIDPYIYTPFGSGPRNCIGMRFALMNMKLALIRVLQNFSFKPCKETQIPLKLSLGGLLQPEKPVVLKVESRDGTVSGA
CYP3A4, sequence (P08684 whole entry): as above

For `CC(=O)N1CCN([C@H]2CCN(C(=O)N(C)[C@H](C)c3cc(C(F)(F)F)cc(C(F)(F)F)c3)[C@@H](c3ccc(F)cc3C)C2)CC1` [CASOPITANT], the Vd [1] was 2.58 L/kg, the logP [2] was 5.6 and the Drug metabolism [3] was “metabolite_detected”. It also gave a Cmax [4] of 847 ng/mL, a pKa [5] of 6.3 and an AUC(0-t) [6] of 2590 ng·h/mL. For the same molecule, the Fm [7] was 1, the “fold change (FC)” value [8] was 2.71 and the fraction unbound [9] was 1. The Tmax [10] was 2 h, the AUC(0-t) [11] was 31200 ng·h/mL and the half-life [12] was 6.45 h. It also gave a Tmax [13] of 1 h, a Cmax [14] of 1250 ng/mL and a Tmax [15] of 1.25 h. For the same molecule, the “fold change (FC)” value [16] was 0.04, the AUC(0-t) [17] was 6570 ng·h/mL and the KI [18] was 3.1 µM. The Drug metabolism [19] was “metabolite_detected”, the Cmax [20] was 93.2 ng/mL and the AUC(0-t) [21] was 273 ng·h/mL. The Tmax [22] was 1 h, the CLint [23] was 25 µL/min/mg and the “fold change (FC)” value [24] was 12.1. For the same molecule, the fraction unbound [25] was 0.005, the half-life [26] was 19.2 h and the “fold change (FC)” value [27] was 0.11. It also gave a Cmax [28] of 457 ng/mL.

For `Cc1ncc2n1-c1ccc(Cl)cc1C(c1ccccc1F)=NC2` [MIDAZOLAM], the “fold change (FC)” value [29] was 2.67, the “fold change (FC)” value [30] was 1.76 and the “fold change (FC)” value [31] was 2.02. The “fold change (FC)” value [32] was 3.49.

With `COC(=O)C1=C(C)NC(C)=C(C(=O)OC)C1c1ccccc1[N+](=O)[O-]` [NIFEDIPINE] the “fold change (FC)” value [29] was 1.77, the “fold change (FC)” value [30] was 1.61 and the “fold change (FC)” value [31] was 1.56. The “fold change (FC)” value [32] was 1.42.
